Experimental data from ChEMBL document CHEMBL2331439 (J Med Chem, 2013).
The source made the active and inactive calls. The rule behind the calls is not given here.

Legend:
[1] = molecular target: Mitogen-activated protein kinase 14 (Homo sapiens, UniProt Q16539); assay: Inhibition of recombinant MAPK14 (unknown origin) at 5 uM by cascade reaction assay
[2] = molecular target: Ribosomal protein S6 kinase alpha-3 (Homo sapiens) (UniProt P51812); assay: Inhibition of recombinant RPS6KA3 (unknown origin) at 5 uM by FRET-based Z'-LYTE assay
How it was run: (§1)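 Z'-LYTE FRET peptide (coumarin/fluorescein) phosphorylation was followed by protease development. Wells included a protease control for interference with development and a fluorescence control for interference with the FRET read. Values above 100% or below 0% were treated as maximal or no inhibition.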

[3] = molecular target: Dual specificity tyrosine-phosphorylation-regulated kinase 3 (Homo sapiens) (UniProt O43781); assay: Inhibition of recombinant DYRK3 (unknown origin) at 5 uM by FRET-based Z'-LYTE assay
How it was run: (§2)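 Single-point panel screen at 5 μM in duplicate. ATP is at the apparent Km of each kinase, and the Z'-LYTE FRET peptide substrate is used. Each point has two control wells: a protease control for interference with development and a fluorescence control for interference with the FRET read-out. Values above 100% are treated as maximal inhibition and values below 0% as none.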

[4] = molecular target: T1, MAP kinase-activated protein kinase 2 (Homo sapiens, UniProt P49137); details: 5 uM
[5] = molecular target: T2, Mitogen-activated protein kinase 1 (Homo sapiens, UniProt P28482); assay: Inhibition of recombinant MAPK1 (unknown origin) at 5 uM by FRET-based Z'-LYTE assay; how it was run: as §2
[6] = molecular target: High affinity nerve growth factor receptor (Homo sapiens) (UniProt P04629); assay: Inhibition of recombinant NTRK1 (unknown origin) at 5 uM by FRET-based Z'-LYTE assay; how it was run: as §2
[7] = molecular target: Cyclin-dependent kinase 1/cyclin B1 (Homo sapiens) (UniProt P06493+P14635); assay: Inhibition of recombinant CDK1/cyclin B (unknown origin) at 5 uM by FRET-based Z'-LYTE assay; type: protein-complex assay; how it was run: as §2
[8] = molecular target: Mast/stem cell growth factor receptor Kit (Homo sapiens) (UniProt P10721); assay: Inhibition of recombinant KIT (unknown origin) at 5 uM by FRET-based Z'-LYTE assay; how it was run: as §2
[9] = molecular target: RAC-beta serine/threonine-protein kinase (Homo sapiens, UniProt P31751); assay: Inhibition of recombinant AKT2 (unknown origin) by FRET-based Z'-LYTE assay
[10] = molecular target: Inhibitor of nuclear factor kappa-B kinase subunit epsilon (Homo sapiens) (UniProt Q14164); assay: Inhibition of recombinant IKBKE (unknown origin) at 5 uM by FRET-based Z'-LYTE assay; how it was run: as §2
[11] = molecular target: T1, MAP kinase-activated protein kinase 2; assay: Inhibition of recombinant MAPKAPK2 (unknown origin) by FRET-based Z'-LYTE assay
[12] = molecular target: Inhibitor of nuclear factor kappa-B kinase subunit beta (Homo sapiens) (UniProt O14920); assay: Inhibition of recombinant IKBKB (unknown origin) at 5 uM by FRET-based Z'-LYTE assay; how it was run: as §2
[13] = molecular target: cAMP-dependent protein kinase catalytic subunit alpha (Homo sapiens) (UniProt P17612); assay: Inhibition of recombinant PRKACA (unknown origin) at 5 uM by FRET-based Z'-LYTE assay; how it was run: as §2
[14] = molecular target: Tyrosine-protein kinase JAK3 (Homo sapiens) (UniProt P52333); assay: Inhibition of recombinant JAK3 (unknown origin) at 5 uM by FRET-based Z'-LYTE assay; how it was run: as §2
[15] = molecular target: Cyclin-dependent kinase 7/ cyclin H (Homo sapiens) (UniProt P51946+P50613); assay: Inhibition of recombinant CDK7/cyclin H/MNAT1 (unknown origin) at 5 uM after 1 hr by FRET-based adapta assay; type: protein-complex assay
How it was run: (§3)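 After inhibitor and all reaction components are added, the reaction runs for 1 h. ADP formed by the kinase displaces an antibody-tracer complex, so reduced ADP gives a high TR-FRET signal. Inhibition is calculated against a control.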

[16] = molecular target: Serine/threonine-protein kinase MARK2 (Homo sapiens) (UniProt Q7KZI7); assay: Inhibition of recombinant MARK2 (unknown origin) at 5 uM by FRET-based Z'-LYTE assay; how it was run: as §2
[17] = molecular target: Tyrosine-protein kinase Lck (Homo sapiens) (UniProt P06239); assay: Inhibition of recombinant LCK (unknown origin) at 5 uM by FRET-based Z'-LYTE assay; how it was run: as §2
[18] = molecular target: Insulin receptor (Homo sapiens) (UniProt P06213); assay: Inhibition of recombinant INSR (unknown origin) at 5 uM by FRET-based Z'-LYTE assay; how it was run: as §2
[19] = molecular target: Hepatocyte growth factor receptor (Homo sapiens) (UniProt P08581); assay: Inhibition of recombinant MET (unknown origin) at 5 uM by FRET-based Z'-LYTE assay; how it was run: as §2
[20] = molecular target: Angiopoietin-1 receptor (Homo sapiens) (UniProt Q02763); assay: Inhibition of recombinant TEK (unknown origin) at 5 uM by FRET-based Z'-LYTE assay; how it was run: as §1
[21] = molecular target: RAC-alpha serine/threonine-protein kinase (Homo sapiens, UniProt P31749); assay: Inhibition of recombinant AKT1 (unknown origin) at 5 uM by FRET-based Z'-LYTE assay; how it was run: as §2
[22] = molecular target: 3-phosphoinositide-dependent protein kinase 1 (Homo sapiens) (UniProt O15530); assay: Inhibition of recombinant PDK1 (unknown origin) at 5 uM by FRET-based Z'-LYTE assay; how it was run: as §2
[23] = molecular target: CDK9/cyclin T1 (Homo sapiens) (UniProt O60563+P50750); assay: Inhibition of recombinant CDK9/cyclin T1 (unknown origin) at 5 uM after 1 hr by FRET-based adapta assay; type: protein-complex assay; how it was run: as §3
[24] = molecular target: Cyclin-dependent kinase 2/cyclin A (Homo sapiens) (UniProt P24941+P20248+P78396); assay: Inhibition of recombinant CDK2/cyclin A (unknown origin) at 5 uM by FRET-based Z'-LYTE assay; type: protein-complex assay; how it was run: as §2
[25] = molecular target: T2, Mitogen-activated protein kinase 1; assay: Competitive inhibition of recombinant ERK2 (unknown origin) by FRET-based Z'-LYTE assay
[26] = molecular target: RAF proto-oncogene serine/threonine-protein kinase (Homo sapiens, UniProt P04049); assay: Inhibition of recombinant RAF1 (unknown origin) by cascade reaction assay
[27] = molecular target: Protein kinase C beta type (Homo sapiens) (UniProt P05771); assay: Inhibition of recombinant PRKCB1 (unknown origin) at 5 uM by FRET-based Z'-LYTE assay; how it was run: as §1
[28] = molecular target: Serine/threonine-protein kinase Nek1 (Homo sapiens) (UniProt Q96PY6); assay: Inhibition of recombinant NEK1 (unknown origin) at 5 uM by FRET-based Z'-LYTE assay; how it was run: as §2
[29] = molecular target: Aurora kinase A (Homo sapiens) (UniProt O14965); assay: Inhibition of recombinant AURKA (unknown origin) at 5 uM by FRET-based Z'-LYTE assay; how it was run: as §2
[30] = molecular target: Vascular endothelial growth factor receptor 2 (Homo sapiens, UniProt P35968); assay: Inhibition of recombinant KDR (unknown origin) by FRET-based Z'-LYTE assay
[31] = molecular target: Tyrosine-protein kinase BTK (Homo sapiens) (UniProt Q06187); assay: Inhibition of recombinant BTK (unknown origin) at 5 uM by FRET-based Z'-LYTE assay; how it was run: as §2
Chain of Tyrosine-protein kinase BTK (Homo sapiens) (Q06187 whole entry): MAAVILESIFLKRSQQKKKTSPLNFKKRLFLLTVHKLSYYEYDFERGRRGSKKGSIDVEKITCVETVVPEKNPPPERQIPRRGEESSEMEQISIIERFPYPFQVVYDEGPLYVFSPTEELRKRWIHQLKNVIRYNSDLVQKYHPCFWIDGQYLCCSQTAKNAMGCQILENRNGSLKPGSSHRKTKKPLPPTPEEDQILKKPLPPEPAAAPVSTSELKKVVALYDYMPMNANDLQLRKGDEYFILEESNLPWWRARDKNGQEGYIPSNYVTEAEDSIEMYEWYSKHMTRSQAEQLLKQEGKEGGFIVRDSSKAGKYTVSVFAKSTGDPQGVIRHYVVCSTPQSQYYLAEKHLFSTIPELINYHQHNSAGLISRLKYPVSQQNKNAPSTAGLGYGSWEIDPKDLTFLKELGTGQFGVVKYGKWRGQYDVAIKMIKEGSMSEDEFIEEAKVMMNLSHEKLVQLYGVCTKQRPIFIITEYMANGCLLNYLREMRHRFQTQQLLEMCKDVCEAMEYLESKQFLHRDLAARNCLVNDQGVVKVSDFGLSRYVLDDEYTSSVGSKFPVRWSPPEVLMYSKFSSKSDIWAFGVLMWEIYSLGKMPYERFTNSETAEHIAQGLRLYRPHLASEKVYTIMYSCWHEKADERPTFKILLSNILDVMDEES

T2 sequence (P28482 whole entry): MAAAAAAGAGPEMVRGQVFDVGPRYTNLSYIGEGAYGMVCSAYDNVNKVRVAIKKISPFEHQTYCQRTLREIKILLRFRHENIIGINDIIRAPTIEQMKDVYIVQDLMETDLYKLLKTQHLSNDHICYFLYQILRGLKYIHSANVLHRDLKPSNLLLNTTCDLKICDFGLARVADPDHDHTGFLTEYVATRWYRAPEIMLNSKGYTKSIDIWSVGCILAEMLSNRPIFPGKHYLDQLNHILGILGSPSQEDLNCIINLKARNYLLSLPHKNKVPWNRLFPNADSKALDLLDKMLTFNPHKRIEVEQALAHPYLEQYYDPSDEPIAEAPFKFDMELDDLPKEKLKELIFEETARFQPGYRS
Chain of Angiopoietin-1 receptor (Homo sapiens) (Q02763 whole entry): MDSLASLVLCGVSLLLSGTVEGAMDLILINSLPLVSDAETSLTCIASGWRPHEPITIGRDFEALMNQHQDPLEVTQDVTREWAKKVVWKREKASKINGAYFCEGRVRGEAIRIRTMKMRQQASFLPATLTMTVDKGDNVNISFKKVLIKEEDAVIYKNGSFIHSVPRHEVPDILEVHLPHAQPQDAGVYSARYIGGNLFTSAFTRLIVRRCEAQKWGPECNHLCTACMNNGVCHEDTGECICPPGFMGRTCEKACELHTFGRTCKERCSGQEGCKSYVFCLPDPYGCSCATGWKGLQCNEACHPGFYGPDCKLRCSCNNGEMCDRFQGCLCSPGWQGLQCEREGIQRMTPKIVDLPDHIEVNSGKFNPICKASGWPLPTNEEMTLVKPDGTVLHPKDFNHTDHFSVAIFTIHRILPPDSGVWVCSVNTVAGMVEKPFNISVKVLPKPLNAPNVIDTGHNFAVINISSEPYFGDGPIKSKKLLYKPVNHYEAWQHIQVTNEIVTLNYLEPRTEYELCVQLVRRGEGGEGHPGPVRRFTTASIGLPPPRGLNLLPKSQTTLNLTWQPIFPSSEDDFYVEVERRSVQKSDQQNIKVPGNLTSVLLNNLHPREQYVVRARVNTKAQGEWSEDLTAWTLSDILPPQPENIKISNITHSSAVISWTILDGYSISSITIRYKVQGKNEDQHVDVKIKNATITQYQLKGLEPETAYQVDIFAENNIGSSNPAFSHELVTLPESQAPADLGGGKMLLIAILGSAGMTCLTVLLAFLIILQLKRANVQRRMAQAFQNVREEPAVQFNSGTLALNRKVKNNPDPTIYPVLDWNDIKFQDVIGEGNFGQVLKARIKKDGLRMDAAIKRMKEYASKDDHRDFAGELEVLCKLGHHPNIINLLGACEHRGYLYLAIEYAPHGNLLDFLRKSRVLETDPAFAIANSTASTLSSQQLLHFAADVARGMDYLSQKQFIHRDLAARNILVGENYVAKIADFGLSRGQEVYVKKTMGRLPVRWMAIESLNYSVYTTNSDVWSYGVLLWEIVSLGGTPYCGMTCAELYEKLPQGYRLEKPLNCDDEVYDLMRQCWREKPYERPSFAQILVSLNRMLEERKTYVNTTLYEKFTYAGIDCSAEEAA
Chain of RAF proto-oncogene serine/threonine-protein kinase (P04049 whole entry): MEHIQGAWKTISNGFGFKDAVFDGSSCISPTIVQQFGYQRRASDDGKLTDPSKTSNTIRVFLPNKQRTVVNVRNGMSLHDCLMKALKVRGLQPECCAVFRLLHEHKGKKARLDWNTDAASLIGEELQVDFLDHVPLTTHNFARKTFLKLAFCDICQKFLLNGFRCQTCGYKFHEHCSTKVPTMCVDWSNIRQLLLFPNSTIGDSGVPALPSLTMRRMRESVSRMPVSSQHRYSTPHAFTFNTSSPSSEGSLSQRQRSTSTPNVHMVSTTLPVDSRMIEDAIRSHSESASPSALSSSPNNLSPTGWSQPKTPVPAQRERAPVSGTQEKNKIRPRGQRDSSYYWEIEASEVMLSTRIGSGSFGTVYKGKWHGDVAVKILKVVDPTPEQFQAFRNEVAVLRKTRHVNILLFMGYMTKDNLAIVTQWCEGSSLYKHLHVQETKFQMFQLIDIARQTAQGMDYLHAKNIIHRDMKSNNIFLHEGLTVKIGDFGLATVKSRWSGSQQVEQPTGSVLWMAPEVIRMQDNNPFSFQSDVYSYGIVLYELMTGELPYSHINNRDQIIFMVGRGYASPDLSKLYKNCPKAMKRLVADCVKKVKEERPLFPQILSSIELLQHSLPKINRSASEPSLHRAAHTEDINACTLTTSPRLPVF
Chain of RAC-beta serine/threonine-protein kinase (P31751 whole entry): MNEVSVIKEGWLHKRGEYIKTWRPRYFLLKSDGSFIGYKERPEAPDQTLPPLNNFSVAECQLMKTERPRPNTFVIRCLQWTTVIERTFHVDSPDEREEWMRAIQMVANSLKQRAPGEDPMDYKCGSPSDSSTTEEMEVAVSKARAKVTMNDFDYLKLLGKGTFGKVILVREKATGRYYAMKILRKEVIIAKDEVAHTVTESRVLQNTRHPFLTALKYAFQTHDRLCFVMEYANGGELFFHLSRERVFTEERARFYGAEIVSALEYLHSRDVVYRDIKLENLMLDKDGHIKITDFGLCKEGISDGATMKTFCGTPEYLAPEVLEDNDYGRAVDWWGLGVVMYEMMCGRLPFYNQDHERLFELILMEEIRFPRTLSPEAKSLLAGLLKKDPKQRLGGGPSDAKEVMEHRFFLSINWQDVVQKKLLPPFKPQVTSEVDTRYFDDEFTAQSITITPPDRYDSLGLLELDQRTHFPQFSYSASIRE
Chain of Ribosomal protein S6 kinase alpha-3 (Homo sapiens) (P51812 whole entry): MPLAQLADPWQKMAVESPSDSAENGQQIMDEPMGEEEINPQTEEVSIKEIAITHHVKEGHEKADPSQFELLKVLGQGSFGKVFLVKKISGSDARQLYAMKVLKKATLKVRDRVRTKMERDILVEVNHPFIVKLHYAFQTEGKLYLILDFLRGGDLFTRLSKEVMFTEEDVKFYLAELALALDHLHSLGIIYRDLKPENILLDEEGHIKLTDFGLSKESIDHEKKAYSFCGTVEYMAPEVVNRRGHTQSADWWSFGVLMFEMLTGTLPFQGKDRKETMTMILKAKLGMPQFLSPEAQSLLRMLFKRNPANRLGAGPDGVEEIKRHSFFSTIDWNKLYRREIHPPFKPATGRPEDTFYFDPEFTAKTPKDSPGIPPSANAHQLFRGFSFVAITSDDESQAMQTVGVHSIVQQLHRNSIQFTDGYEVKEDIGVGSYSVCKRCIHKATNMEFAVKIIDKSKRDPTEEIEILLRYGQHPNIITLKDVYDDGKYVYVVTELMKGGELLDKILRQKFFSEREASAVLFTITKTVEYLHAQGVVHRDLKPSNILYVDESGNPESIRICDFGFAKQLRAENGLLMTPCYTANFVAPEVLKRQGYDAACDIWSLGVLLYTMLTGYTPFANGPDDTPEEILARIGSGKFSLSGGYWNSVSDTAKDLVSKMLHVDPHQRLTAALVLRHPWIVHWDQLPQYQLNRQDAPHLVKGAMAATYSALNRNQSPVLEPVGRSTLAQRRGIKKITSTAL
Chain of Dual specificity tyrosine-phosphorylation-regulated kinase 3 (Homo sapiens) (O43781 whole entry): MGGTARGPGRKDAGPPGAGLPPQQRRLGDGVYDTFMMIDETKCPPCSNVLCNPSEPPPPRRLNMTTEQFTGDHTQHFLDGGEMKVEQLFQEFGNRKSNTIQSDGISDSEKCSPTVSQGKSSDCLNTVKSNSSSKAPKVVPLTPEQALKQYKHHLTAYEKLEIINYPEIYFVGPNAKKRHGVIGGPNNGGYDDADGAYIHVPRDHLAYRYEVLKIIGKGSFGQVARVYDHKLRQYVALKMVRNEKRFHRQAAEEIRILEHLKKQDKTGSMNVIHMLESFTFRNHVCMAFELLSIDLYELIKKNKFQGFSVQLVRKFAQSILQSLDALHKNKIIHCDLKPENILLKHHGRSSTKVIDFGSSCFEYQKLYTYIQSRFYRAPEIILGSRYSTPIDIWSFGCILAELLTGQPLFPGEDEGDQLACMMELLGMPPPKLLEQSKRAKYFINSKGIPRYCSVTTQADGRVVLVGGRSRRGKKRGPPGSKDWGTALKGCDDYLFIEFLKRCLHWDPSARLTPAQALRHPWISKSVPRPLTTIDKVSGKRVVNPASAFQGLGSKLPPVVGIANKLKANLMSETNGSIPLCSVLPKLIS
Chain of Aurora kinase A (Homo sapiens) (O14965 whole entry): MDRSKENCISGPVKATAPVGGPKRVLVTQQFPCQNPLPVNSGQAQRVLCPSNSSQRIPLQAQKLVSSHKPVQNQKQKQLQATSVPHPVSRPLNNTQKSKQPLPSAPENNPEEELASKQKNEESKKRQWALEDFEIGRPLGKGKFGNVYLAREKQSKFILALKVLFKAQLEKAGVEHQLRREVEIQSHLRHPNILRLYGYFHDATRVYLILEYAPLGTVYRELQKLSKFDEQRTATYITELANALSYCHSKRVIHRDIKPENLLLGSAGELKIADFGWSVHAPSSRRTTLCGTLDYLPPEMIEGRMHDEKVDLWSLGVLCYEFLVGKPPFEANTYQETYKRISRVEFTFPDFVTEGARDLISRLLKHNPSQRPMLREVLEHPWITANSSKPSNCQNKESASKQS

In the case of `O=C1/C(=C/c2ccccn2)CNC/C1=C\c1ccccn1`, the inhibition [1] is reported as 104%, the inhibition [2] is reported as 77% and the inhibition [3] is reported as 48%. The inhibition [4] was 85%, the inhibition [5] was 34% and the inhibition [6] was 25%. It also gave an inhibition [7] of 24%, an inhibition [8] of 2% and an IC50 [9] of 0.02 µM. The inhibition [10] was 15%, the IC50 [11] was 6.7 µM and the inhibition [12] was 107%. It also gave an inhibition [13] of 11%, an inhibition [14] of 15% and an inhibition [15] of 3%. It also gave an inhibition [16] of 22%, an inhibition [17] of 13% and an inhibition [18] of 15%. For the same compound, the inhibition [19] was 75%, the inhibition [20] was 51% and the inhibition [21] was 107%. It also gave an inhibition [22] of 54%, an inhibition [23] of 26% and an inhibition [24] of 1%. For the same compound, the inhibition [25] was “Active”, the IC50 [26] was 1.6 µM and the inhibition [27] was 91%. The inhibition [28] was 102%, the inhibition [29] was 77% and the IC50 [30] was 0.66 µM. The inhibition [31] was 44%.
